Source: ChEMBL document CHEMBL4480400, “Development of an N-Acyl Amino Acid That Selectively Inhibits the Glycine Transporter 2 To Produce Analgesia in a Rat Model of Chronic Pain” (J Med Chem, 2019)

Columns and labels:
[1] = molecular target: T1, Sodium- and chloride-dependent glycine transporter 2 (Homo sapiens, UniProt Q9Y345); test: Inhibition of recombinant human GlyT2a expressed in Xenopus laevis oocytes assessed as reduction in channel current by two-electrode voltage clamp electrophysiology; assay type: cell-based
T1 sequence (Q9Y345 whole entry): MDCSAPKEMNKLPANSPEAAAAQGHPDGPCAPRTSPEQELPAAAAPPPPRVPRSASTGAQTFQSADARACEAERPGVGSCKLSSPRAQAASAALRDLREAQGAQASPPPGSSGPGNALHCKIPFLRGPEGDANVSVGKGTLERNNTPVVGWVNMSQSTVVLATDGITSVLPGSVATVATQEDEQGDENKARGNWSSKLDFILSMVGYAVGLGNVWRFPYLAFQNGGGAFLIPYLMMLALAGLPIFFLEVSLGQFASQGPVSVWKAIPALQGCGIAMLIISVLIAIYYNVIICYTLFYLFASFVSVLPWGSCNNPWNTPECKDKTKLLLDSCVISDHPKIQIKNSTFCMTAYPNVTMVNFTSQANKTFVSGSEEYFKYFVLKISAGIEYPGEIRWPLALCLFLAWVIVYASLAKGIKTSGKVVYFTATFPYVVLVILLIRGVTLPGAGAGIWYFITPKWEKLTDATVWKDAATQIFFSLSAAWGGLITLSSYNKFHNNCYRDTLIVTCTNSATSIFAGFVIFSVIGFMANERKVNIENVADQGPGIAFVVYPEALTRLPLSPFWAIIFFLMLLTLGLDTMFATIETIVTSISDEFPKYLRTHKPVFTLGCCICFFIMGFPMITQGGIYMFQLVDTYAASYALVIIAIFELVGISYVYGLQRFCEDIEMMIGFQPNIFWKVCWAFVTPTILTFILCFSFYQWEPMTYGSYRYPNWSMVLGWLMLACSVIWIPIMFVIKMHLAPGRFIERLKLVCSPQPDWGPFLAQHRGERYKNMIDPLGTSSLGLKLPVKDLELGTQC

[2] = molecular target: T2, Sodium- and chloride-dependent glycine transporter 2 (Homo sapiens) (UniProt Q9Y345); test: Inhibition of recombinant human GlyT2a expressed in Xenopus laevis oocytes assessed as reduction in channel current by two-electrode voltage clamp electrophysiology relative to control; assay type: cell-based
T2 sequence (whole entry): T1 sequence (Q9Y345 whole entry)

[3] = molecular target: T3, Sodium- and chloride-dependent glycine transporter 1 (Homo sapiens, UniProt P48067); test: Inhibition of recombinant human GlyT1b expressed in Xenopus laevis oocytes assessed as reduction in channel current by two-electrode voltage clamp electrophysiology; assay type: cell-based
T3 sequence (P48067 whole entry): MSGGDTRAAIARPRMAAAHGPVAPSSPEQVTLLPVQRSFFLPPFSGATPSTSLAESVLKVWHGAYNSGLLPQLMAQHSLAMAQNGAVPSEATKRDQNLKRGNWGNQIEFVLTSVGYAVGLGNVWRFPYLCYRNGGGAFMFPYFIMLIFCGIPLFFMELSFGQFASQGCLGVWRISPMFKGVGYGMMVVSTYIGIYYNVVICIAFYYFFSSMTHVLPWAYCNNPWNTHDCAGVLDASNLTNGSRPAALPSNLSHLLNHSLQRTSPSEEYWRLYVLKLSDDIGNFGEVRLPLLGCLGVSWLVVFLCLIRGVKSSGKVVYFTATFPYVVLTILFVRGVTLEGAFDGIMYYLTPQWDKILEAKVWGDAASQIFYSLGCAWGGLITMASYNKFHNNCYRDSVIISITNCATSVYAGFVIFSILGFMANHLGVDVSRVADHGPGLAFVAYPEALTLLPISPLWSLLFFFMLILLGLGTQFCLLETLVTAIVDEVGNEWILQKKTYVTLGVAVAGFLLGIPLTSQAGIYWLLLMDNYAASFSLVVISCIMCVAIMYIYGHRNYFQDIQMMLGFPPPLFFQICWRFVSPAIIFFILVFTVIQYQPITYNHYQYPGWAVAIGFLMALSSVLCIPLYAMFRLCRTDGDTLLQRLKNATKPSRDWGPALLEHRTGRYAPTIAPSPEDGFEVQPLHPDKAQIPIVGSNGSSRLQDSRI

[4] = molecular target: T1, Sodium- and chloride-dependent glycine transporter 2; test: Reversible non-competitive inhibition of human GlyT2a expressed in Xenopus laevis oocytes by two-electrode voltage clamp electrophysiology; assay type: cell-based
In short: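 Xenopus laevis stage V-VI oocytes injected with 4.6 ng GlyT2 cRNA, kept 2-5 days at 16-18 °C in ND96 (pH 7.55). Two-electrode voltage clamp at -60 mV. Glycine concentration responses recorded without inhibitor, then after 2 min pre-application of inhibitor (10 nM, 30 nM or 1 μM) in ND96. Currents normalised per cell to Imax at 300 μM glycine without inhibitor; EC50 and Imax compared by ANOVA.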

[5] = Drug degradation in human plasma at 1000 ng/ml measured over 240 mins by LC-MS/MS analysis; assay type: ADME, cell-free; settings: read-out: Drug degradation
In short: (§1)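 Pooled human plasma (3 donors) or pooled male Sprague-Dawley rat plasma, thawed at 37°C. Spiked to a nominal 1000 ng/mL final (0.2% DMSO, 0.4% acetonitrile final) and incubated at 37°C. Aliquots were snap-frozen at time points over 4 h (n=3 per time point). Quantified by LC-MS against a same-species blank-plasma calibration with a leucine enkephalin internal standard.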

[6] = Degradation half life in human plasma at 1000 ng/ml by LC-MS/MS analysis; assay type: ADME, cell-free; in short: as §1
[7] = Degradation half life in rat plasma at 1000 ng/ml by LC-MS/MS analysis; assay type: ADME, cell-free; in short: as §1

Structure (SMILES)	IC50 [1] [µM]	Imax [2] [%]	IC50 [3] [µM]	IC50 [4] [µM]	metabolised at 4 h, 1000 ng/ml [5] [%]	t1/2 [6] [h]	t1/2 [7] [h]
CCCCCCCC/C=C\CCCCCCCC(=O)N[C@H](CCCNC(=N)N)C(=O)O	0.0692	70.9	> 3				
CCCCCCCC/C=C\CCCCCCCC(=O)N[C@@H](CCN)C(=O)O	0.152	82.7	> 3				
CCCCCCCC/C=C\CCCCCCCC(=O)N[C@H](Cc1ccccc1)C(=O)O	> 10	42.3	> 10				
CCCCCCCC/C=C\CCCCCCCC(=O)N[C@@H](Cc1ccccc1)C(=O)O	0.214	54.7	> 10				
CCCCCCCC/C=C\CCCCCCCC(=O)NCCCCCN	0.56	86.7	> 3				
CCCCCCCC/C=C\CCCCCCCC(=O)N[C@@H](CC(=O)O)C(=O)O	0.865	76.7	> 10				
CCCCCCCC/C=C\CCCCCCCC(=O)O[C@H](CC(=O)[O-])C[N+](C)(C)C				0.34			
CCCCCCCC/C=C\CCCCCCCC(=O)N[C@@H](CCCN)C(=O)O	0.0316	86	> 3				
CCCCC/C=C\C/C=C\C/C=C\C/C=C\CCCC(=O)NCCCC(=O)O [ARACHIDONOYL GABA]				12			
CCCCCCCC/C=C\CCCCCCCC(=O)N[C@H](C)C(=O)O	2.33	81.7	> 30				
CCCCCCCC/C=C\CCCCCCCC(=O)N[C@H](Cc1c[nH]c2ccccc12)C(=O)O	> 10	14.2	> 10				
CCCCC/C=C\C/C=C\C/C=C\C/C=C\CCCC(=O)NCC(=O)O [ARACHIDONOYL GLYCINE]				9			
CCCCCCCC/C=C\CCCCCCCC(=O)N[C@@H](CCCCN)C(=O)OC	0.0913	78.8	> 3				
CCCCCCCC/C=C\CCCCCCCC(=O)N[C@@H](CCC(=O)O)C(=O)O	4.35	100	> 10				
CCCCCCCC/C=C\CCCCCCCC(=O)N[C@@H](Cc1cnc[nH]1)C(=O)O	0.13	78.4	> 3				
CCCCCCCC/C=C\CCCCCCCC(=O)N[C@@H](CC(N)=O)C(=O)O	0.613	92.7	> 10				
CCCCCCCC/C=C\CCCCCCCC(=O)N[C@@H](CCSC)C(=O)O	0.0292	91.2	> 3				
CCCCCCCC/C=C\CCCCCCCC(=O)N[C@@H](CCCC)C(=O)O	0.259	64.5	> 10				
CCCCCCCC/C=C\CCCCCCCC(=O)N[C@H](CCSC)C(=O)O	0.259	68.6	> 3				

Structure (SMILES)	IC50 [1] [µM]	Imax [2] [%]	IC50 [3] [µM]	IC50 [4] [µM]	metabolised at 4 h, 1000 ng/ml [5] [%]	t1/2 [6] [h]	t1/2 [7] [h]
CCCCCCCC/C=C\CCCCCCCC(=O)N[C@@H](C)C(=O)O	1.23	89.8	> 30				
CCCCCCCC/C=C\CCCCCCCC(=O)N[C@@H](CN)C(=O)O	0.182	58.2	> 3				
CCCCCCCC/C=C\CCCCCCCC(=O)N[C@@H](C(=O)O)C(C)C	1	56.7	> 30				
CCCCCCCCCCCCCCCC(=O)O[C@H](CC(=O)[O-])C[N+](C)(C)C				0.6			
CCCCCCCC/C=C\CCCCCCCC(=O)N[C@@H](CCCNC(=N)N)C(=O)O	0.0479	87.2	> 3				
CCCCCCCC/C=C\CCCCCCCC(=O)NCC(=O)O [OLEOYL GLYCINE]	0.5	66.8	> 30	0.5	< 15	> 17.03	0.45
CCCCCCCC/C=C\CCCCCCCC(=O)N[C@H](CO)C(=O)O	0.0648	73.6	> 3				
CCCCCCCC/C=C\CCCCCCCC(=O)N[C@@H](Cc1c[nH]c2ccccc12)C(=O)O	0.0546	86.2	> 10				
CCCCCCCC/C=C\CCCCCCCC(=O)N[C@@H](CCc1ccccc1)C(=O)O	0.151	75.1	> 10				
CCCCC/C=C\C/C=C\C/C=C\C/C=C\CCCC(=O)N[C@@H](C)C(=O)O				9			
CCCCCCCC/C=C\CCCCCCCC(=O)N[C@H](Cc1cnc[nH]1)C(=O)O	0.313	82.1	> 3				
CCCCCCCC/C=C\CCCCCCCC(=O)N[C@@H](CO)C(=O)O	0.496	73.1	> 3				
CCCCCCCC/C=C\CCCCCCCC(=O)N[C@@H](CC(C)C)C(=O)O	0.143	72.2	> 10				
CCCCCCCC/C=C\CCCCCCCC(=O)N[C@H](CCC(=O)O)C(=O)O	3.75	91.6	> 10				
CCCCCCCC/C=C\CCCCCCCC(=O)N[C@H](CC(=O)O)C(=O)O	1.81	92.5	> 10				
CCCCCCCC/C=C\CCCCCCCC(=O)N[C@H](CC(C)C)C(=O)O	> 30	35.6	> 30				
CCCCCCCC/C=C\CCCCCCCC(=O)N[C@H](CCc1ccccc1)C(=O)O	> 10	10.2	> 10				
CCCCCCCC/C=C\CCCCCCCC(=O)N[C@H](C(=O)O)C(C)C	1.17	90.1	> 30				
